Assays:
Type in all cases: functional
OVCAR-8 = assay: Anticancer activity against human OVCAR8 cells assessed as cell growth at 10 uM after 48 hrs by sulforhodamine B assay relative to control; conditions: OVCAR-8, 48 h, read-out: Activity
Procedure, shortened: (§1)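 Single-dose NCI-60 panel screen: compound added at 10 µM and the culture incubated 48 h. The end point was read by protein staining with sulforhodamine B. The value is percent growth of treated cells relative to untreated control cells, reported as a mean graph across the panel.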

UACC-62 = assay: Anticancer activity against human UACC62 cells assessed as cell growth at 10 uM after 48 hrs by sulforhodamine B assay relative to control; conditions: UACC-62, 48 h, read-out: Activity
Procedure, shortened: (§2)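 NCI-60 single-dose screen: compound added at 10 µM, cultures incubated 48 h. End point by sulforhodamine B protein-binding dye. Value reported as percent growth of treated cells relative to untreated control cells.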

HL-60(TB) = assay: Anticancer activity against human HL-60(TB) cells assessed as cell growth at 10 uM after 48 hrs by sulforhodamine B assay relative to control; conditions: HL-60, 48 h, read-out: Activity
Procedure, shortened: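 NCI-60 human tumour panel single-dose screen: cells exposed to 10 µM compound for 48 h. Growth end point read with sulforhodamine B protein-binding dye. Expressed as percent growth of treated cells versus untreated control cells.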

OVCAR-3 = assay: Anticancer activity against human OVCAR3 cells assessed as cell growth at 10 uM after 48 hrs by sulforhodamine B assay relative to control; conditions: OVCAR-3, 48 h, read-out: Activity; procedure, shortened: as §1
EKVX = assay: Growth inhibition of human EKVX cells incubated for 48 hrs by sulforhodamine B assay; conditions: for CC50: read-out: LC50 (the source's name)
Procedure, shortened: (§3)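 NCI-60 five-dose screen at 0.01, 0.1, 1, 10 and 100 µM, 48 h incubation, sulforhodamine B end point. GI50 (50% decrease in net growth), TGI (total growth inhibition) and LC50 (net 50% loss of initial cells) taken from log concentration versus % growth inhibition curves.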

OVCAR-4 = assay: Anticancer activity against human OVCAR4 cells assessed as cell growth at 10 uM after 48 hrs by sulforhodamine B assay relative to control; conditions: OVCAR-4, 48 h, read-out: Activity; procedure, shortened: as §1
SF-268 = assay: Anticancer activity against human SF268 cells assessed as cell growth at 10 uM after 48 hrs by sulforhodamine B assay relative to control; conditions: SF-268, 48 h, read-out: Activity; procedure, shortened: as §1
HCT-15 = assay: Anticancer activity against human HCT15 cells assessed as cell growth at 10 uM after 48 hrs by sulforhodamine B assay relative to control; conditions: HCT-15, 48 h, read-out: Activity; procedure, shortened: as §1
HCC 2998 = assay: Anticancer activity against human HCC2998 cells assessed as cell growth at 10 uM after 48 hrs by sulforhodamine B assay relative to control; conditions: HCC 2998, 48 h, read-out: Activity; procedure, shortened: as §1
NCI-H460 = assay: Anticancer activity against human NCI-H460 cells assessed as cell growth at 10 uM after 48 hrs by sulforhodamine B assay relative to control; conditions: NCI-H460, 48 h, read-out: Activity; procedure, shortened: as §1
786-0 [1] = assay: Growth inhibition of human 786-0 cells incubated for 48 hrs by sulforhodamine B assay; conditions: 786-0, 48 h; procedure, shortened: as §3
SK-MEL-2 = assay: Anticancer activity against human SK-MEL-2 cells assessed as cell growth at 10 uM after 48 hrs by sulforhodamine B assay relative to control; conditions: SK-MEL-2, 48 h, read-out: Activity; procedure, shortened: as §1
NCI/ADR-RES = assay: Anticancer activity against human NCI/ADR-RES cells assessed as cell growth at 10 uM after 48 hrs by sulforhodamine B assay relative to control; conditions: read-out: Activity; procedure, shortened: as §1
K562 [2] = assay: Anticancer activity against human K562 cells assessed as cell growth at 10 uM after 48 hrs by sulforhodamine B assay relative to control; conditions: K562, 48 h, read-out: Activity; procedure, shortened: as §1
T47D = assay: Anticancer activity against human T47D cells assessed as cell growth at 10 uM after 48 hrs by sulforhodamine B assay relative to control; conditions: read-out: Activity; procedure, shortened: as §2
A498 = assay: Anticancer activity against human A498 cells assessed as cell growth at 10 uM after 48 hrs by sulforhodamine B assay relative to control; conditions: A498, 48 h, read-out: Activity; procedure, shortened: as §1
SR = assay: Anticancer activity against human SR cells assessed as cell growth at 10 uM after 48 hrs by sulforhodamine B assay relative to control; conditions: read-out: Activity; procedure, shortened: as §2
UO-31 = assay: Anticancer activity against human UO31 cells assessed as cell growth at 10 uM after 48 hrs by sulforhodamine B assay relative to control; conditions: UO-31, 48 h, read-out: Activity; procedure, shortened: as §2
MOLT-4 = assay: Anticancer activity against human MOLT4 cells assessed as cell growth at 10 uM after 48 hrs by sulforhodamine B assay relative to control; conditions: MOLT-4, 48 h, read-out: Activity; procedure, shortened: as §1
Hs-578T = assay: Anticancer activity against human Hs 578T cells assessed as cell growth at 10 uM after 48 hrs by sulforhodamine B assay relative to control; conditions: read-out: Activity; procedure, shortened: as §1
CCRF-CEM = assay: Anticancer activity against human CCRF-CEM cells assessed as cell growth at 10 uM after 48 hrs by sulforhodamine B assay relative to control; conditions: read-out: Activity; procedure, shortened: as §1
K562 [3] = assay: Growth inhibition of human K562 cells incubated for 48 hrs by sulforhodamine B assay; conditions: K562, 48 h; for CC50: read-out: LC50 (the source's name); procedure, shortened: as §3
ACHN = assay: Anticancer activity against human ACHN cells assessed as cell growth at 10 uM after 48 hrs by sulforhodamine B assay relative to control; conditions: read-out: Activity; procedure, shortened: as §1
UACC-257 = assay: Anticancer activity against human UACC257 cells assessed as cell growth at 10 uM after 48 hrs by sulforhodamine B assay relative to control; conditions: UACC-257, 48 h, read-out: Activity; procedure, shortened: as §2
BT-549 = assay: Anticancer activity against human BT549 cells assessed as cell growth at 10 uM after 48 hrs by sulforhodamine B assay relative to control; conditions: BT-549, 48 h, read-out: Activity; procedure, shortened: as §1
SNB-75 = assay: Anticancer activity against human SNB75 cells assessed as cell growth at 10 uM after 48 hrs by sulforhodamine B assay relative to control; conditions: SNB-75, 48 h, read-out: Activity; procedure, shortened: as §2
SK-OV-3 = assay: Anticancer activity against human SKOV3 cells assessed as cell growth at 10 uM after 48 hrs by sulforhodamine B assay relative to control; conditions: SK-OV-3, 48 h, read-out: Activity; procedure, shortened: as §1
TK-10 = assay: Anticancer activity against human TK10 cells assessed as cell growth at 10 uM after 48 hrs by sulforhodamine B assay relative to control; conditions: TK-10, 48 h, read-out: Activity; procedure, shortened: as §2
786-0 [4] = assay: Anticancer activity against human 786-0 cells assessed as cell growth at 10 uM after 48 hrs by sulforhodamine B assay relative to control; conditions: 786-0, 48 h, read-out: Activity; procedure, shortened: as §1
SNB-19 = assay: Anticancer activity against human SNB19 cells assessed as cell growth at 10 uM after 48 hrs by sulforhodamine B assay relative to control; conditions: SNB-19, 48 h, read-out: Activity; procedure, shortened: as §1

C=C1CC[C@@H]2[C@](C)(COC(C)=O)[C@H](OC(C)=O)CC[C@@]2(C)[C@H]1CC(Nc1ccc(S(=O)(=O)Nc2cc(C)on2)cc1)C1=CCOC1=O (stereo partly specified)
growth at 10 µM (OVCAR-8): 16.1%
growth at 10 µM (UACC-62): 19.8%
growth at 10 µM (HL-60(TB)): -2.05%
growth at 10 µM (OVCAR-3): 7.95%
GI50 (EKVX): 11 µM
TGI (EKVX): 25.9 µM
CC50 (EKVX): 60.8 µM
growth at 10 µM (OVCAR-4): 68.2%
growth at 10 µM (SF-268): 67.3%
growth at 10 µM (HCT-15): 0.18%
growth at 10 µM (HCC 2998): 68.3%
growth at 10 µM (NCI-H460): 79.5%
GI50 (786-0 [1]): 1.96 µM
LC50 (concentration giving net 50% loss of initial cells) (786-0 [1]): 6.82 µM
TGI (786-0 [1]): 3.66 µM
growth at 10 µM (SK-MEL-2): 63%
growth at 10 µM (NCI/ADR-RES): 31.6%
growth at 10 µM (K562 [2]): 9.67%
growth at 10 µM (T47D): 63.6%
growth at 10 µM (A498): 98.6%
growth at 10 µM (SR): 1.4%
growth at 10 µM (UO-31): 56.9%
growth at 10 µM (MOLT-4): -7.86%
growth at 10 µM (Hs-578T): 89.5%
growth at 10 µM (CCRF-CEM): -19.1%
GI50 (K562 [3]): 1.57 µM
TGI (K562 [3]): 8.42 µM
CC50 (K562 [3]): > 100 µM
growth at 10 µM (ACHN): 19.5%
growth at 10 µM (UACC-257): 69%
growth at 10 µM (BT-549): 27.2%
growth at 10 µM (SNB-75): 59.4%
growth at 10 µM (SK-OV-3): 109%
growth at 10 µM (TK-10): 58.4%
growth at 10 µM (786-0 [4]): 89.8%

C=C1CC[C@@H]2[C@](C)(COC(C)=O)[C@H](OC(C)=O)CC[C@@]2(C)[C@H]1CC(Nc1ccc(S(=O)(=O)Nc2ccc(Cl)nn2)cc1)C1=CCOC1=O (stereo partly specified)
growth at 10 µM (OVCAR-8): 16.9%
growth at 10 µM (UACC-62): -50%
growth at 10 µM (HL-60(TB)): -17.5%
growth at 10 µM (OVCAR-3): -56.1%
GI50 (EKVX): 4.53 µM
TGI (EKVX): 17 µM
CC50 (EKVX): 41.3 µM
growth at 10 µM (OVCAR-4): 30.9%
growth at 10 µM (SF-268): 43.3%
growth at 10 µM (HCT-15): -18.4%
growth at 10 µM (HCC 2998): 88.5%
growth at 10 µM (NCI-H460): 14.5%
GI50 (786-0 [1]): 1.69 µM
LC50 (concentration giving net 50% loss of initial cells) (786-0 [1]): 5.83 µM
TGI (786-0 [1]): 3.14 µM
growth at 10 µM (SK-MEL-2): 58.3%
growth at 10 µM (NCI/ADR-RES): 16.7%
growth at 10 µM (K562 [2]): 6.81%
growth at 10 µM (T47D): 34.1%
growth at 10 µM (A498): 89%
growth at 10 µM (SR): -5.26%
growth at 10 µM (UO-31): 18.4%
growth at 10 µM (MOLT-4): 0.4%
growth at 10 µM (Hs-578T): 75.6%
growth at 10 µM (CCRF-CEM): -10.3%
GI50 (K562 [3]): 0.52 µM
TGI (K562 [3]): 5.19 µM
CC50 (K562 [3]): > 100 µM
growth at 10 µM (ACHN): 16.1%
growth at 10 µM (UACC-257): 44%
growth at 10 µM (BT-549): -9.45%
growth at 10 µM (SNB-75): 25.2%
growth at 10 µM (SK-OV-3): 86.1%
growth at 10 µM (TK-10): 69.8%
growth at 10 µM (786-0 [4]): 58.8%
growth at 10 µM (SNB-19): 76%

Reference: ChEMBL document CHEMBL4033712, “Synthesis and biological evaluation of new C-12(α/β)-(N-) sulfamoyl-phenylamino-14-deoxy-andrographolide derivatives as potent anti-cancer agents” (Bioorg Med Chem Lett, 2017)
